What was measured:
[1] = target: T1, OATP-B (SLCO2B1, OATP2B1) (Homo sapiens, UniProt O94956); assay: in vitro; details: HEK293 cells expressing OATP-B, probe E1S (0.00476 uM)
T1 sequence (O94956 whole entry): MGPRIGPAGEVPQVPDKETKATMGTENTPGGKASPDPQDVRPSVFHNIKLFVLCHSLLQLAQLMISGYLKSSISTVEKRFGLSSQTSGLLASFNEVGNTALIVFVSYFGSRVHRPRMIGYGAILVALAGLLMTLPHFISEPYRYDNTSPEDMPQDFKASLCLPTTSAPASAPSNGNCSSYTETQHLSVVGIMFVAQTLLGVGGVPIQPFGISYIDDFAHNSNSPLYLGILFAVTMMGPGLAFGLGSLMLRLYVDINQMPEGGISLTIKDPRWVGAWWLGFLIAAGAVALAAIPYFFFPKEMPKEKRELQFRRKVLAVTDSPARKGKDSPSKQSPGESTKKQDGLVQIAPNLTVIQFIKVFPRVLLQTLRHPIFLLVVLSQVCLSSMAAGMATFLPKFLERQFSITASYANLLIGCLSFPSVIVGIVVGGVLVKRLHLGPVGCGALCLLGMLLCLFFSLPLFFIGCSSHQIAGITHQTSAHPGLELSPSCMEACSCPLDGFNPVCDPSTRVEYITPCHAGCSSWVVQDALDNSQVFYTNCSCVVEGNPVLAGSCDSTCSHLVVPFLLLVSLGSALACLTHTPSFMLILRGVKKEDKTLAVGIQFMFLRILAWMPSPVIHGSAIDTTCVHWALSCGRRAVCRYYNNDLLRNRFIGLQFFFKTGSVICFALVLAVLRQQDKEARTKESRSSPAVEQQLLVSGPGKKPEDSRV

[2] = target: T1, OATP-B (SLCO2B1, OATP2B1); assay: TP_TRANSPORTER: inhibition of E1S uptake (E1S: 0.00476 uM, benzoic acid: 10000 uM) in OATP-B-expressing HEK293 cells; type: functional, cell-based; parameters: scale not given: the % may be the effect or the level left; details: probe E1S (0.00476 uM), read-out: Activity
Procedure, shortened: (§1)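 HEK293 cells transfected with pcDNA3/OATP-B or empty vector (mock) by calcium phosphate, harvested 40-48 h later and suspended. Preincubated 20 min at 37°C at pH 7.4, then [3H]estrone-3-sulfate (4.76 nM) uptake for 10 min at 37°C in MES-buffered medium, pH 5.5. Cells separated by silicone oil centrifugal filtration and counted by scintillation. Mock-corrected uptake given as % of no-inhibitor control; mean ± S.E.M., n=3 or 4.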

[3] = target: T1, OATP-B (SLCO2B1, OATP2B1); assay: TP_TRANSPORTER: inhibition of E1S uptake (E1S: 0.00476 uM, citric acid: 10000 uM) in OATP-B-expressing HEK293 cells; type: functional, cell-based; parameters: scale not given: the % may be the effect or the level left; details: probe E1S (0.00476 uM), read-out: Activity
Procedure, shortened: as §1

[4] = target: T1, OATP-B (SLCO2B1, OATP2B1); assay: TP_TRANSPORTER: inhibition of E1S uptake (E1S: 0.00476 uM, lactic acid: 10000 uM) in OATP-B-expressing HEK293 cells; type: functional, cell-based; parameters: scale not given: the % may be the effect or the level left; details: probe E1S (0.00476 uM), read-out: Activity
Procedure, shortened: as §1

[5] = target: T2, Solute carrier organic anion transporter family member 2B1 (Homo sapiens, UniProt O94956); assay: TP_TRANSPORTER: uptake (pH 7.4) in OATP-B-expressing HEK293 cells; type: functional, cell-based; details: hek293, pH 7.4
T2 sequence (O94956 whole entry): T1 sequence (O94956 whole entry)

[6] = target: T1, OATP-B (SLCO2B1, OATP2B1); assay: in vitro; details: HEK293 cells expressing OATP-B, probe E1S (0.00476 uM); remark: listed apart in the source
[7] = target: T1, OATP-B (SLCO2B1, OATP2B1); assay: TP_TRANSPORTER: inhibition of E1S uptake (E1S: 0.00476 uM, oxalic acid: 10000 uM) in OATP-B-expressing HEK293 cells; type: functional, cell-based; parameters: scale not given: the % may be the effect or the level left; details: probe E1S (0.00476 uM), read-out: Activity
Procedure, shortened: as §1

[8] = target: T1, OATP-B (SLCO2B1, OATP2B1); assay: TP_TRANSPORTER: inhibition of E1S uptake (E1S: 0.00476 uM, phthalic acid: 10000 uM) in OATP-B-expressing HEK293 cells; type: functional, cell-based; parameters: scale not given: the % may be the effect or the level left; details: probe E1S (0.00476 uM), read-out: Activity
Procedure, shortened: as §1

[9] = target: T2, Solute carrier organic anion transporter family member 2B1; assay: TP_TRANSPORTER: uptake (pH 5.5) in OATP-B-expressing HEK293 cells; type: functional, cell-based; details: hek293, pH 5.5

Work on CC(=O)O [ACETIC ACID] yielded an activity at 10000 uM [1] of 86.1%.

Work on O=C(O)c1ccccc1 [BENZOIC ACID] yielded an activity at 10000 uM [2] of 56.1%.

For O=C(O)CC(O)(CC(=O)O)C(=O)O [CITRIC ACID], the activity at 10000 uM [3] was 97.7%.

In the case of C[C@@H](O)C(=O)O [D-LACTIC ACID], the activity at 10000 uM [4] is reported as 85.6%.

With C[C@]12CC[C@@H]3c4ccc(OS(=O)(=O)O)cc4CC[C@H]3[C@@H]1CCC2=O [ESTRONE SULFURIC ACID] the Activity [5] was “substrate [+]”.

O=C(O)c1cccnc1 [NIACIN] showed an activity at 10000 uM [6] of 59.7%.

O=C(O)C(=O)O [OXALIC ACID] showed an activity at 10000 uM [7] of 83.9%.

O=C(O)c1ccccc1C(=O)O [PHTHALIC ACID] was tested, and the activity at 10000 uM [8] was 42.7%.

With CC[C@H](C)C(=O)O[C@H]1C[C@H](O)C=C2C=C[C@H](C)[C@H](CC[C@@H](O)C[C@@H](O)CC(=O)O)[C@H]21 [PRAVASTATIN] the Activity [9] was “substrate [+]”.
